Results: ChEMBL document CHEMBL1130120, “N-arylpiperazinyl-N'-propylamino derivatives of heteroaryl amides as functional uroselective alpha 1-adrenoceptor antagonists” (J Med Chem, 1997)

Assays:
D(2) dopamine receptor = D(2) dopamine receptor (Homo sapiens, UniProt P14416); experiment: The compound's binding affinity against Dopamine receptor D2
[1] = target: T1, Alpha-1A adrenergic receptor (Oryctolagus cuniculus, UniProt O02824); experiment: Antagonistic activity against alpha 1A/1L receptor was assessed in a rabbit bladder neck functional assay; conditions: read-out: pA2 (converted)
T1 sequence (O02824 whole entry): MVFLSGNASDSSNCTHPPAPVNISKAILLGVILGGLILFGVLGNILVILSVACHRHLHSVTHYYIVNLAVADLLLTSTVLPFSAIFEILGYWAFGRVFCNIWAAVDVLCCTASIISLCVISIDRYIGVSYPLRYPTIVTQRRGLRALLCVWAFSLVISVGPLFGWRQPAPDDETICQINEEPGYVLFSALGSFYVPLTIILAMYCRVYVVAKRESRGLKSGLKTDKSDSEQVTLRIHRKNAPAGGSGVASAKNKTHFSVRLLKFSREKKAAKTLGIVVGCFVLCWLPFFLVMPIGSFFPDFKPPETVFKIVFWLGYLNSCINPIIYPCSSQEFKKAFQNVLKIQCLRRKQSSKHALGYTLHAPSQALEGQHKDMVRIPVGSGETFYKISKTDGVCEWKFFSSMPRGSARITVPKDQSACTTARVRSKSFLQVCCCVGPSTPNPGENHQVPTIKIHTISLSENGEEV

[2] = target: T2, 5-hydroxytryptamine receptor 1A (Mus musculus) (UniProt Q64264); experiment: The compound's binding affinity against 5-hydroxytryptamine 1A receptor
T2 sequence (whole entry): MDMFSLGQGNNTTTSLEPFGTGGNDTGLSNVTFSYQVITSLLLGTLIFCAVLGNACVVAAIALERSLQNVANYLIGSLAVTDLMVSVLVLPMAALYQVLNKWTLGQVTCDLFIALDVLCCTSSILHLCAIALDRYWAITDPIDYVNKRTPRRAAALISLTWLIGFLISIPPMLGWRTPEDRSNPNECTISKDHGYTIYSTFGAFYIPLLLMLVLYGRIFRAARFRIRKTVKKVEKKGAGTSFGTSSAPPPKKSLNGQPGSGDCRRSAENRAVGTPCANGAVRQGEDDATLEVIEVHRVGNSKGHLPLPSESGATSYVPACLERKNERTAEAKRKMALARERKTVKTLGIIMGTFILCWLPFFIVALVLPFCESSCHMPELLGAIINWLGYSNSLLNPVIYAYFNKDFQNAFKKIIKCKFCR

[3] = target: T3, Alpha-1A adrenergic receptor (Bos taurus, UniProt P18130); experiment: The compound was screened in vitro for the displacement of [3H]prazosin binding to bovine Alpha-1A adrenergic receptor
T3 sequence (P18130 whole entry): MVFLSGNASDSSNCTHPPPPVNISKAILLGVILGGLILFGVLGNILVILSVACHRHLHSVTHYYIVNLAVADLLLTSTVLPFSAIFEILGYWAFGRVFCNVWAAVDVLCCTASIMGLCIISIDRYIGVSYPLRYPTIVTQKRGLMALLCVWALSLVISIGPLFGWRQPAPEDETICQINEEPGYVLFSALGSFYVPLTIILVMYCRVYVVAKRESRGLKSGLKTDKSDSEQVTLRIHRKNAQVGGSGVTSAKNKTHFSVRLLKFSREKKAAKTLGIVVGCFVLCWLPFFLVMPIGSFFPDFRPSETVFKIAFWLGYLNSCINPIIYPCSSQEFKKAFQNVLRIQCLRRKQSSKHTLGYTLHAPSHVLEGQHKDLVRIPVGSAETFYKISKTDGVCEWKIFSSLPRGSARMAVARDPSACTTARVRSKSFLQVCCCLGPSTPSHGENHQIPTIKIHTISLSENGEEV

[4] = target: T4, Alpha-1D adrenergic receptor (Rattus norvegicus, UniProt P23944); experiment: Antagonistic activity against rat aorta for affinity estimates representative of the Alpha-1D adrenergic receptor; assay type: functional, tissue-based; conditions: read-out: pA2 (converted)
T4 sequence (P23944 whole entry): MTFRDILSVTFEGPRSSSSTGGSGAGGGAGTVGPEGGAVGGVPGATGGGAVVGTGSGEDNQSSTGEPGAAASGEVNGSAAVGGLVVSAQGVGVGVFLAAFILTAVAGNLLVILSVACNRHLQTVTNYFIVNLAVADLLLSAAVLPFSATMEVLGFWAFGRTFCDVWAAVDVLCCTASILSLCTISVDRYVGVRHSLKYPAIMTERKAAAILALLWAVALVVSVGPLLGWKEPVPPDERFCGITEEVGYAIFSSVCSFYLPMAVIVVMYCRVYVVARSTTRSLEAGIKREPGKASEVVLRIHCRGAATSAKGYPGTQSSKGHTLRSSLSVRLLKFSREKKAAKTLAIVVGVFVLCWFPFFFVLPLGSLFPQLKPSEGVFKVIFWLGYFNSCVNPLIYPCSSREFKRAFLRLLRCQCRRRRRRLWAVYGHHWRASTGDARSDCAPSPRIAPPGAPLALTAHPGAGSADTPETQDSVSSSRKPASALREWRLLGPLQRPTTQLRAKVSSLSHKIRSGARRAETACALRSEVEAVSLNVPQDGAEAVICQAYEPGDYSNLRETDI
In short: (§1)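 Isolated smooth-muscle tissue with cumulative norepinephrine concentration–effect curves (rat aorta, human lower urinary tract). Affinity obtained by full Schild regression for some antagonists. […] Competitive, reversible interaction at a single subtype assumed.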

[5] = target: Adrenergic receptor alpha-1 (Homo sapiens) (UniProt P35348+P25100+P35368); experiment: The compound was screened in vitro for functional activity against Alpha-1 adrenergic receptor subtypes of human prostate tissue; in short: as §1
[6] = target: T3, Alpha-1A adrenergic receptor; experiment: In vitro for the displacement of [3H]prazosin binding to bovine Alpha-1A adrenergic receptor
[7] = target: T5, Adrenergic receptor alpha-1 (Homo sapiens, UniProt P35348+P25100+P35368); experiment: Activity against Alpha-1 adrenergic receptor subtypes of human prostate tissue; assay type: functional
T5 sequence (P35348 whole entry): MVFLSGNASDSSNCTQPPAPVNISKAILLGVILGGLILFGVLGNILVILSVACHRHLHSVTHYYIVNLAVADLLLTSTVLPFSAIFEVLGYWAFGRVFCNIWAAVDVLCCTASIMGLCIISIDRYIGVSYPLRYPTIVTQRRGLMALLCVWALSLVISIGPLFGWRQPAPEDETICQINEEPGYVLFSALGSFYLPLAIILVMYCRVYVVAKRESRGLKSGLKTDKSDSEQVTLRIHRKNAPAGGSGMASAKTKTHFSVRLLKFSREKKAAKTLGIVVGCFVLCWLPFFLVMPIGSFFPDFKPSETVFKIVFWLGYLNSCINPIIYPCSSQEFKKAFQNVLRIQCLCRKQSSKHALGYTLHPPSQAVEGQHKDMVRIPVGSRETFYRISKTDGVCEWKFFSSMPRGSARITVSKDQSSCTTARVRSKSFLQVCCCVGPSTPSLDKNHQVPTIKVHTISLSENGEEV
T5 sequence (P25100 whole entry): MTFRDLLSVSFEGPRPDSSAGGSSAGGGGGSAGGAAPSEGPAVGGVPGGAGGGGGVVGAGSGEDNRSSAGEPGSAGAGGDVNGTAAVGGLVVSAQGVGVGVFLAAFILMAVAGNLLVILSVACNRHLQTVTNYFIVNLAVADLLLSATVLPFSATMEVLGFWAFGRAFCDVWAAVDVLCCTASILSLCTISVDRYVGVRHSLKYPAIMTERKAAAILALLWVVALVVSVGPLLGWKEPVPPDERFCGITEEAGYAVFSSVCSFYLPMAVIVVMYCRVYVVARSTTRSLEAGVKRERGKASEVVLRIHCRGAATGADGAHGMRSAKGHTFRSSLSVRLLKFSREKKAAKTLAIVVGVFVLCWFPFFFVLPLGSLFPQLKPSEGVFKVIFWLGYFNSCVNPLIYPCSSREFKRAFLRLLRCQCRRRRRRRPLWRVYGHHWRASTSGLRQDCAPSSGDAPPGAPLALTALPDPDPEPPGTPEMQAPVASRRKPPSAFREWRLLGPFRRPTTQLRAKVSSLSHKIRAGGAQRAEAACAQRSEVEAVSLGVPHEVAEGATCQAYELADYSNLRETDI
T5 sequence (P35368 whole entry): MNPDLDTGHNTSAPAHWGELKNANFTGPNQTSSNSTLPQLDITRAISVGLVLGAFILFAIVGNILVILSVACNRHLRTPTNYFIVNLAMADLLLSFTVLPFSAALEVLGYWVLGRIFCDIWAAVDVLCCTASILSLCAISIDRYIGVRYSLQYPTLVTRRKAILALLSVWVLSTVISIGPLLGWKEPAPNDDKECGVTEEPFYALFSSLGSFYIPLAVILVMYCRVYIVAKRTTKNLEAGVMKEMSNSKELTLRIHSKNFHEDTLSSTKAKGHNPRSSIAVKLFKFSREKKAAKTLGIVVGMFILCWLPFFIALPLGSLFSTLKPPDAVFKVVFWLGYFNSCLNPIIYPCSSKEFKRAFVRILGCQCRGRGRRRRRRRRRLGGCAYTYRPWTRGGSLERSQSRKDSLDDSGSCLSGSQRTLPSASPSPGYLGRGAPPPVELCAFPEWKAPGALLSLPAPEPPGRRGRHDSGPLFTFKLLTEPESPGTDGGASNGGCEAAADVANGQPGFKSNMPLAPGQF
In short: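 Isolated smooth-muscle tissue with cumulative norepinephrine concentration–effect curves (rat aorta, human lower urinary tract). Affinity obtained by full Schild regression for some antagonists. Competitive, reversible interaction at a single subtype assumed.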

[8] = target: T6, Alpha-2B adrenergic receptor (Rattus norvegicus, UniProt P19328); experiment: The compound's binding affinity against Alpha-2B adrenergic receptor from rat kidney homogenate in the presence of phentolamine
T6 sequence (P19328 whole entry): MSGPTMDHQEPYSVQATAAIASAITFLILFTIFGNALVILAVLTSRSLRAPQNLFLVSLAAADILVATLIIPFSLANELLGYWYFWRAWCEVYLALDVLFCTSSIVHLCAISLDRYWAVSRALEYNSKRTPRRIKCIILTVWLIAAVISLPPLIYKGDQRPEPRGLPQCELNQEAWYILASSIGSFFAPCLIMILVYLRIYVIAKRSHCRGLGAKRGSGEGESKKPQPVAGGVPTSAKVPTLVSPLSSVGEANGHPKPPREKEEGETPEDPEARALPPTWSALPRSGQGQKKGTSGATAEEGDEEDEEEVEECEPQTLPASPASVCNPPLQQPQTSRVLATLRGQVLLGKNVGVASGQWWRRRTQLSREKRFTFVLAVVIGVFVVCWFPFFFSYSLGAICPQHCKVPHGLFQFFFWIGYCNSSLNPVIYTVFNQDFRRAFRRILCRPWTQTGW

D(2) dopamine receptor, sequence (P14416 whole entry): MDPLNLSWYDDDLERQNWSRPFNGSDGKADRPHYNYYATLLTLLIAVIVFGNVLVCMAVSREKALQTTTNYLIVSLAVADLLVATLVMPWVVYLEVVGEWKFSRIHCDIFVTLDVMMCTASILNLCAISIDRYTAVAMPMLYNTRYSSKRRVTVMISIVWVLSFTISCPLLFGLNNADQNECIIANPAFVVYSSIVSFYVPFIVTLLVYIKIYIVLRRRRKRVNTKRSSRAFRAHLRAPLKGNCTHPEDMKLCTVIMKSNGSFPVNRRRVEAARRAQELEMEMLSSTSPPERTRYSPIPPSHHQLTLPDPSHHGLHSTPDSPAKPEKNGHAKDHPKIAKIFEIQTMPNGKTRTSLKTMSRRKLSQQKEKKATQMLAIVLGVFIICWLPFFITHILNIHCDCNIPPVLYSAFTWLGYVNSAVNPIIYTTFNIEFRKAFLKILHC

SMILES	pKi (D(2) dopamine receptor)	Kb [1] [nM]	pKi [2]	Ki [3] [nM]	Kb [4] [nM]	pA2 [5]	Ki [6] [nM]	pA2 [7]	Ki (D(2) dopamine receptor) [nM]	Ki [8] [nM]
COc1ccccc1N1CCN(CCCNc2ncccc2C(=O)NC(C)(C)C)CC1	–	1.26	–	–	10	–	1.58	8.7	–	–
CN(C)C(=O)c1cccnc1NCCCN1CCN(c2ccccc2-c2ccccc2)CC1	–	1.26	–	–	63.1	–	–	–	126	79.4
COc1cc(F)ccc1N1CCN(CCCNc2c(C(=O)N(C)C)cnc3c2c(C)nn3C)CC1	6.4	1.26	6.5	–	316	9.3	–	–	–	–
Cc1nn(C)c2ncc(C(=O)N(C)C)c(NCCCN3CCN(c4ccccc4OCC(F)(F)F)CC3)c12	8.1	0.501	7.5	–	126	9	–	–	–	–

Other lines, results leading:

pKi (D(2) dopamine receptor)	Kb [1] [nM]	pKi [2]	Ki [3] [nM]	Kb [4] [nM]	pA2 [5]	Ki [6] [nM]	pA2 [7]	Ki (D(2) dopamine receptor) [nM]	Ki [8] [nM]	SMILES
7.4	1.58	7.6	0.794	20	8.5	–	–	–	–	COc1ccccc1N1CCN(CCCNc2ncccc2C(=O)N(C)C)CC1
6.7	1.58	6.7	–	63.1	8.5	–	–	–	–	COc1cc(F)ccc1N1CCN(CCCNc2ncccc2C(=O)N(C)C)CC1
